Reference: PubChem BioAssay AID449754 (Broad Institute, 2010)
Records with an inconclusive call do not appear. The source made the active and inactive calls.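 Rule for the calls: active = compounds whose fitted caspase activation AC50 is no more than tenfold above the top tested dose; inconclusive = flat fit with 30 to 70% activity, or a failed fit; inactive = the rest.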

Test system: MEF Bax/Bak KO A1-BIM, caspase-Glo luminescence, 3 h
Experiment: caspase activation in Bax/Bak-deficient MEFs, dose response, counter-screen for A1 inhibitor project, cell-based, Bax-Bak knockout MEF, A1-2A-BIM, luminescence (AID 449754);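 note: counterscreen where caspase activation signals off-target toxicity not A1 inhibition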
Outline: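 Material: Bax/Bak-knockout mouse embryonic fibroblasts expressing A1-2A-BIM | Quantity: 2500 cells per well, seeded one day before compound | Buffer or medium: RPMI-1640, 10% FBS | Incubation: 3 h compound at 37 °C, 1 h detection at RT | Signal: CaspaseGlo luminescence, reagent diluted 1:1 in 50 mM HEPES | Evaluation: Caspase activity from luminescent signal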

CC1=NNC(=O)/C1=C\c1cn(-c2ccccc2)nc1-c1ccccc1
AC50: 11 µM

COc1ccccc1-c1cn[nH]c1-c1ccc(OCc2ccccc2)cc1O
AC50: > 35 µM (inactive)

Oc1[nH]c2ccc(Br)cc2c1N=NC(=S)Nc1ccc(F)cc1
AC50: > 35 µM (inactive)

Cc1c(C=O)c(C=O)c(C)n1Cc1ccccc1
AC50: > 35 µM (inactive)

COc1ccc(OC)c2sc(N(CCCN(C)C)C(=O)c3ccc(S(=O)(=O)N4CCc5ccccc5C4)cc3)nc12
AC50: > 35 µM (inactive)

O=C1/C(=C\c2c(NCCOCCO)nc3ccccn3c2=O)SC(=S)N1Cc1ccco1
AC50: > 35 µM (inactive)

CC(C)N=c1scc(-c2ccco2)n1/N=C/c1ccc(O)c(O)c1
AC50: > 35 µM (inactive)

CCOC(=O)/C=c1\s/c(=C\c2ccc(C(=O)OC)cc2)c(=O)n1CC(=O)Nc1ccccc1
AC50: > 35 µM (inactive)

COc1ccc2c(c1)CCc1c(C(=O)Nc3cc(C)n(Cc4ccc(Cl)cc4)n3)noc1-2
AC50: 7.59 µM

CCOc1cc(/C=N/Nc2cc(C)nc(-n3nc(C)cc3C)n2)ccc1O
AC50: > 35 µM (inactive)

O=C(Oc1cccc(/C=N/Nc2nc(Nc3ccccc3)nc(N3CCOCC3)n2)c1)c1ccco1
AC50: > 35 µM (inactive)

Cc1cccc(NC(=O)CSc2nc(C)c(CC(=O)c3ccc(Br)cc3)c(C)c2C#N)c1C
AC50: > 35 µM (inactive)

COc1ccc(NC(=O)c2cccc3c2C(=O)c2ccc(-c4ccc(F)cc4OCc4ccccc4)cc2S3(=O)=O)cc1
AC50: > 35 µM (inactive)

CCc1ccc(NC(=O)c2nc(S(=O)(=O)Cc3ccccc3)ncc2Cl)cc1
AC50: > 35 µM (inactive)

CC1=NNC(=O)/C1=C\c1cn(-c2ccccc2)nc1-c1cccs1
AC50: 7.61 µM

CC(C)c1cccc(-c2ccc3c(c2)S(=O)(=O)c2cccc(C(=O)NC4CCCC4)c2C3=O)c1
AC50: > 35 µM (inactive)

CC(C)(C)c1ccc(C(=O)Nc2ccc(O)c3c(=O)cc(-c4cccc(Cl)c4)oc23)cc1
AC50: > 35 µM (inactive)

CCOC(=O)c1c(C)oc2c1c(CN1CCN(C(=O)OCC)CC1)c(O)c1ccccc12
AC50: 13 µM

COc1ccc(-c2oc(=O)c3cc(OC)c(OC)cc3c2/C=C/c2cccc([N+](=O)[O-])c2)cc1
AC50: > 35 µM (inactive)

COc1ccc(Oc2cc(NC(=O)c3nn(C)cc3[N+](=O)[O-])cc([N+](=O)[O-])c2)cc1
AC50: > 35 µM (inactive)

CC1(C)C[C@H](O)[C@]2(CO)[C@H](O)C[C@]3(C)C(=CCC4[C@@]5(C)CC[C@H](O)C(C)(C)C5CC[C@]43C)[C@@H]2C1 (some centres undefined)
AC50: > 35 µM (inactive)

O=C(c1ccc(COc2ccc3ccccc3c2)o1)N1N=C(C(F)F)CC1(O)C(F)F (centres undefined)
AC50: > 35 µM (inactive)

COc1ccc(C2CC(c3c(O)cc(C)oc3=O)=NCCS2)c(OC)c1 (centres undefined)
AC50: > 35 µM (inactive)

O=C(NCCc1ccccc1)C(c1cccs1)N(C(=O)CCl)c1ccc(Cl)cc1 (centres undefined)
AC50: 6.03 µM

Cc1cc(NC(=O)/C(C#N)=C/c2ccc(-c3ccc(SC(F)F)cc3)o2)n(-c2ccccc2)n1
AC50: > 35 µM (inactive)

Cc1ccc(C)c(NC(=S)NC(NC(=O)Cc2cccc3ccccc23)C(Cl)(Cl)Cl)c1 (centres undefined)
AC50: 24.1 µM

Cc1ccc(NC(=O)c2ccc(NCC3CCCO3)c([N+](=O)[O-])c2)cc1Cl (centres undefined)
AC50: > 35 µM (inactive)

COc1ccccc1CCNC(C)CCc1ccc(O)cc1 (centres undefined)
AC50: > 35 µM (inactive)

O=C(NC[C@H]1CCCO1)c1cccc2c1C(=O)c1ccc(-c3ccc(F)cc3OCc3ccccc3)cc1S2(=O)=O
AC50: > 35 µM (inactive)

O=C(Nc1ccc(O)c2c(=O)cc(-c3cccc(Cl)c3)oc12)c1cccc(Cl)c1
AC50: > 35 µM (inactive)

Cc1ccc(-c2nc(NC(=O)c3nn(C)cc3[N+](=O)[O-])sc2C)cc1C
AC50: 16.2 µM

O=C(Nc1ccc2oc(-c3ccccc3F)nc2c1)c1ccccc1F
AC50: > 35 µM (inactive)

O=C(CN(c1ccc(Br)cc1)S(=O)(=O)c1ccc(Cl)c([N+](=O)[O-])c1)NCCc1ccccc1
AC50: > 35 µM (inactive)

COc1ccc(NC(=O)CSc2nc3ccc(Nc4nc(N5CCOCC5)nc(N5CCOCC5)n4)cc3s2)cc1
AC50: > 35 µM (inactive)

Cc1cc(C)cc(Cn2ncc(Cl)c(Cl)c2=O)c1
AC50: > 35 µM (inactive)

COc1ccc(OC)c(NC(=O)c2cc3c(Cl)nc4ccccc4c3s2)c1
AC50: > 35 µM (inactive)

O=C(COc1ccc(/C=N/NC(=O)c2cc3ccccc3o2)cc1Cl)Nc1ccccc1
AC50: 9.03 µM

NC(=S)c1cn(C2OC(CO)C(O)C2O)c2ncnc(N)c12 (centres undefined)
AC50: > 35 µM (inactive)

CCc1nnc(NC(=O)c2nc(S(=O)(=O)Cc3ccccc3)ncc2Cl)s1
AC50: > 35 µM (inactive)

CN(C)CCCN(C(=O)c1cc2cc([N+](=O)[O-])ccc2s1)c1nc2cc3c(cc2s1)OCCO3
AC50: > 35 µM (inactive)

COC(=O)[C@@]1(C)CC[C@]2(C)CC[C@@]3(C)C(=CC(=O)C4[C@@]5(C)CC[C@H](O)C(C)(C)[C@@H]5CC[C@]43C)[C@H]2C1 (some centres undefined)
AC50: > 35 µM (inactive)

Cc1cccc(NC(=O)/C(C#N)=C/c2cn(CC(=O)NCc3ccco3)c3ccccc23)c1
AC50: > 35 µM (inactive)

CCc1ccc2nc(N(CCCN(C)C)C(=O)c3ccc(S(=O)(=O)N4CCc5ccccc5C4)cc3)sc2c1
AC50: > 35 µM (inactive)

CCOC(=O)c1sc(NC(=O)CSc2nc(C)cc(C)c2C#N)c(C#N)c1C
AC50: > 35 µM (inactive)

CCOC(=O)C1=C(c2ccccc2)O/C(=C(/C#N)C(F)(F)F)S1
AC50: > 35 µM (inactive)

Cn1cc([N+](=O)[O-])c(C(=O)Nc2cc(Oc3ccccc3)cc([N+](=O)[O-])c2)n1
AC50: > 35 µM (inactive)

CC(=O)OC(C)(C)/C=C/C(=O)[C@](C)(O)C1[C@H](O)C[C@@]2(C)C3CC=C4C(C[C@H](O)C(=O)C4(C)C)[C@]3(C)C(=O)C[C@]12C (some centres undefined)
AC50: > 35 µM (inactive)

N#Cc1cccnc1N1CCN(C(=O)c2cccc3c2C(=O)c2ccc(-c4ccc(Cl)c(C(F)(F)F)c4)cc2S3(=O)=O)CC1
AC50: > 35 µM (inactive)

Cc1ccc(N(Cc2cc(=O)[nH]c3ccccc23)C(=O)CCl)cc1
AC50: > 35 µM (inactive)

CC(C)c1cccc(-c2ccc3c(c2)S(=O)(=O)c2cccc(C(=O)NCc4ccccc4Cl)c2C3=O)c1
AC50: > 35 µM (inactive)

Cc1cc(=O)[nH]c(SCC(=O)Nc2ccc(Br)cc2)c1C#N
AC50: > 35 µM (inactive)

Cc1ccc(C)c(S(=O)(=O)NCC(=O)Nc2sc3c(c2C(N)=O)CCC(C)C3)c1 (centres undefined)
AC50: > 35 µM (inactive)

O=C(/C=C/c1ccc(F)cc1)NC(=S)Nc1ccccc1C(=O)NC1CCCCC1
AC50: > 35 µM (inactive)

Cc1ccc(S(=O)(=O)c2nnn3c2nc(Nc2cccc(C)c2)c2ccccc23)cc1
AC50: > 35 µM (inactive)

CC(=O)Nc1ccc(NC(=O)C(C)OC(=O)/C=C/c2cn(-c3ccccc3)nc2-c2cccnc2)cc1 (centres undefined)
AC50: 18.4 µM

COC(=O)CSc1nc(N)c2c3c(sc2n1)C(c1ccccc1)SC(c1ccccc1)C3 (centres undefined)
AC50: > 35 µM (inactive)

COc1cc2c(cc1NC(=O)COC(=O)/C=C/c1ccccc1)oc1ccccc12
AC50: > 35 µM (inactive)

COc1cccc(C(=O)C(C#N)=C(SC)SC)c1
AC50: > 35 µM (inactive)

Cn1c(=NC(=O)CCl)sc2ccccc21
AC50: > 35 µM (inactive)

COc1cc(/C=C(/C#N)c2nc3ccccc3[nH]2)ccc1OCC(=O)Nc1ccccc1C
AC50: 7.39 µM

c1ccc(-c2sc3ccccc3c2-c2ccc(OCCN3CCCC3)cc2)cc1
AC50: 33 µM

COc1cc2c(-c3ccccc3)c(C)oc2cc1/C=N/NC(N)=S
AC50: > 35 µM (inactive)

CCn1c(SCC(=O)c2ccccc2)nnc1-c1cc2cc(Br)ccc2o1
AC50: > 35 µM (inactive)

Cc1cccc(C)c1NC(=O)C(Cl)C(=O)c1ccccc1 (centres undefined)
AC50: > 35 µM (inactive)

Cc1ccc2c(c1)c(C1=c3ccccc3=NC1=O)c(O)n2C
AC50: > 35 µM (inactive)

O=C(N=Nc1c(O)[nH]c2ccc([N+](=O)[O-])cc12)c1cc(-c2ccccc2Cl)nc2ccccc12
AC50: > 35 µM (inactive)

N#C/C(=C\c1ccc(OCc2ccccc2)cc1)C(=O)Nc1nc2c(s1)CCN(Cc1ccccc1)C2
AC50: > 35 µM (inactive)

CCC(Sc1nc2cc3c(cc2c(=O)n1Cc1ccco1)OCO3)C(=O)Nc1cccc(OC)c1 (centres undefined)
AC50: > 35 µM (inactive)

C=CC(=O)Nc1ccc(CN2C(=O)N(c3c(Cl)c(OC)cc(OC)c3Cl)Cc3cnc(NCCCCN(CC)CC)nc32)cc1
AC50: > 35 µM (inactive)

COc1ccc(OC[C@@H](O)CNC(=O)c2cccc3c2C(=O)c2ccc(-c4ccc(F)cc4OCc4ccccc4)cc2S3(=O)=O)cc1
AC50: > 35 µM (inactive)

CCOCCCNC(=O)c1ccc2c(c1)N=C(CC)c1cc(Br)ccc1S2
AC50: > 35 µM (inactive)

COc1ccc2c(c1)[nH]c1c(=O)n(/N=C/C3C(C)C=C(C)CC3C)c(=O)[nH]c12 (centres undefined)
AC50: > 35 µM (inactive)

CCSc1nnc(NC(=O)c2nc(S(=O)(=O)Cc3ccc(F)cc3)ncc2Cl)s1
AC50: > 35 µM (inactive)

CN(C)C/C=C(\c1ccc(Br)cc1)c1cccnc1
AC50: > 35 µM (inactive)

Clc1ccccc1CN(Cc1ccccc1)c1ncnc2nc[nH]c12
AC50: > 35 µM (inactive)

COc1cc(-c2cc(-c3ccccc3)nc(SCC(=O)Nc3nccs3)c2C#N)cc(OC)c1OC
AC50: > 35 µM (inactive)

COc1ccc(C2Nc3ccc4ccccc4c3-c3c2c(=O)oc2ccccc32)cc1 (centres undefined)
AC50: 18.7 µM

CC(=O)[C@]1(O)Cc2c(O)c3c(c(O)c2[C@@H](O[C@H]2C[C@H](N)[C@H](O)[C@H](C)O2)C1)C(=O)c1ccccc1C3=O
AC50: > 35 µM (inactive)

CC1=CC(=O)C(C(C)C)=C/C1=N/OS(=O)(=O)c1ccccc1
AC50: 7.41 µM

COc1cc(NC(=O)c2ccccc2F)ccc1NC(=O)c1cc2ccccc2o1
AC50: > 35 µM (inactive)

Cc1ccc(NC(=O)c2cc(N3C(=O)C=CC3=O)ccc2N2CCOCC2)cc1Cl
AC50: > 35 µM (inactive)

O=C1C2C3C=CC(CO)(O3)C2C(=O)N1c1ccc(-c2ccccc2)cc1 (centres undefined)
AC50: > 35 µM (inactive)

CCCCN1C(=O)/C(=C2/Sc3ccccc3N2C)S/C1=N\c1ncn[nH]1
AC50: > 35 µM (inactive)

CC(C)(C)[C@H](N)C(=O)N[C@H]1CCC2C3CC=C4C[C@@H](O)CC[C@]4(C)C3CC[C@@]21C (some centres undefined)
AC50: > 35 µM (inactive)
